According to ChEMBL document CHEMBL1127787, “1,2,3-Triazole-[2',5'-bis-O-(tert-butyldimethylsilyl)-beta-D- ribofuranosyl]-3'-spiro-5"-(4"-amino-1",2"-oxathiole 2",2"-dioxide) (TSAO) analogues: synthesis and anti-HIV-1 activity” (J Med Chem, 1994):

How the values were obtained:
[1] = test system: MT4; experiment: Tested for the inhibitory activity of HIV-2 infected MT-4 cells; type: functional, cell-based; settings: Homo sapiens
Summary of the method: (§1)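 MT-4 cells (5 × 10^5/mL) grown in RPMI-1640 with 10% FCS, 2 mM L-glutamine and 0.075% NaHCO3. Infected with HIV-1 or HIV-2 at 100 CCID50/mL and mixed with compound dilutions (100 to 0.006 µg/mL). After 5 days viable cells were counted by trypan blue staining. EC50 is the concentration that reduces viable-cell loss in infected cultures by 50%.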

[2] = organism: Homo sapiens; experiment: Inhibition of HIV-1Ba-L replication was measured after 14 days postvirus challenge by HIV-p24 ELISA at the dosage of 3.3 uM concentration in human macrophages; type: functional; settings: 336 h
Summary of the method: (§2)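 Human monocyte/macrophages isolated by 5-day adherence to plastic (10^6 cells/well), >95% pure by esterase and Giemsa staining. Infected with 500 minimal infective doses/well of HIV-1/Ba-L. Compound added from 30 min before virus challenge. Virus excess removed at 48 h and medium renewed with compound. Virus production read by p24 ELISA at day 14. Data are the mean of two independent experiments.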

[3] = test system: CCRF-CEM; experiment: Tested for the inhibitory activity of virus induced giant cell formation in HIV-2 infected CEM cells; type: functional, cell-based; settings: Homo sapiens
[4] = test system: MT4; experiment: Tested for the inhibitory activity of HIV-1 infected MT-4 cells; type: functional, cell-based; settings: Homo sapiens; summary of the method: as §1
[5] = test system: MT4; experiment: Tested for the ratio between CC50 (MT-4) to EC50 (MT-4); type: functional, Homo sapiens
[6] = test system: CCRF-CEM; experiment: Tested for the inhibitory activity of virus induced giant cell formation in HIV-1 infected CEM cells; type: functional, cell-based; settings: Homo sapiens
[7] = organism: Homo sapiens; experiment: Inhibition of HIV-1Ba-L replication was measured after 14 days postvirus challenge by HIV-p24 ELISA at the dosage of 0.033 uM concentration in human macrophages; type: functional; settings: 336 h; summary of the method: as §2
[8] = test system: MT4; experiment: Tested for the cytotoxic concentration required to reduce the number of viable mock infected MT-4 cells; type: functional; settings: Homo sapiens
Summary of the method: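 Mock-infected MT-4 cells (5 × 10^5/mL) in RPMI-1640 with 10% FCS were exposed to compound dilutions (100 to 0.006 µg/mL). Viable cells were counted by trypan blue at day 5; about 150-200 cells were counted in controls. CC50 is the concentration that reduces viable cell number by 50%.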

[9] = organism: Homo sapiens; experiment: Inhibition of HIV-1Ba-L replication was measured after 14 days postvirus challenge by HIV-p24 ELISA at the dosage of 0.8 uM concentration in human macrophages; type: functional; settings: 336 h; summary of the method: as §2
[10] = organism: Homo sapiens; experiment: Inhibition of HIV-1Ba-L replication was measured after 14 days postvirus challenge by HIV-p24 ELISA at the dosage of 0.16 uM concentration in human macrophages; type: functional; settings: 336 h; summary of the method: as §2
[11] = organism: Homo sapiens; experiment: Inhibition of HIV-1Ba-L replication was measured after 14 days postvirus challenge by HIV-p24 ELISA at the dosage of 0.17 uM concentration in human macrophages; type: functional; settings: 336 h; summary of the method: as §2
[12] = organism: Homo sapiens; experiment: Inhibition of HIV-1Ba-L replication was measured after 14 days postvirus challenge by HIV-p24 ELISA at the dosage of 0.85 uM concentration in human macrophages; type: functional; settings: 336 h; summary of the method: as §2
[13] = organism: Homo sapiens; experiment: Inhibition of HIV-1Ba-L replication was measured after 14 days postvirus challenge by HIV-p24 ELISA at the dosage of 3.4 uM concentration in human macrophages; type: functional; settings: 336 h; summary of the method: as §2
[14] = organism: Homo sapiens; experiment: Inhibition of HIV-1Ba-L replication was measured after 14 days postvirus challenge by HIV-p24 ELISA at the dosage of 0.034 uM concentration in human macrophages; type: functional; settings: 336 h; summary of the method: as §2

## CCOC(=O)c1cn([C@@H]2O[C@H](CO[Si](C)(C)C(C)(C)C)[C@@]3(OS(=O)(=O)C=C3N)[C@H]2O[Si](C)(C)C(C)(C)C)nn1
[1]
  EC50: ≥ 165 µM
[2]
  inhibition at 3.3 µM: > 99%
[3]
  EC50: > 165 µM
[4]
  EC50: 0.79 µM
[5]
  Ratio: >209
[6]
  EC50: 0.54 µM
[7]
  inhibition at 0.033 µM: 0%
[8]
  CC50: > 165 µM
[9]
  inhibition at 0.8 µM: 98%
[10]
  inhibition at 0.16 µM: 20%

## CN(C)C(=O)c1cnnn1[C@@H]1O[C@H](CO[Si](C)(C)C(C)(C)C)[C@@]2(OS(=O)(=O)C=C2N)[C@H]1O[Si](C)(C)C(C)(C)C
[1]
  EC50: > 30 µM
[2]
  inhibition at 3.3 µM: > 99%
[3]
  EC50: > 7 µM
[4]
  EC50: 0.06 µM
[5]
  Ratio: 335
[6]
  EC50: 0.12 µM
[7]
  inhibition at 0.033 µM: 0%
[8]
  CC50: 20 µM
[9]
  inhibition at 0.8 µM: > 99%
[10]
  inhibition at 0.16 µM: 42%

## CCCc1cn([C@@H]2O[C@H](CO[Si](C)(C)C(C)(C)C)[C@@]3(OS(=O)(=O)C=C3N)[C@H]2O[Si](C)(C)C(C)(C)C)nn1
[11]
  inhibition at 0.17 µM: 12%
[12]
  inhibition at 0.85 µM: 42%
[1]
  EC50: > 170 µM
[13]
  inhibition at 3.4 µM: 67%
[3]
  EC50: > 35 µM
[4]
  EC50: 0.92 µM
[5]
  Ratio: >185
[6]
  EC50: 1.3 µM
[8]
  CC50: > 170 µM
[14]
  inhibition at 0.034 µM: 0%
